Assay outcomes deposited in PubChem by The Scripps Research Institute Molecular Screening Center.
CHO parental Ca: ATP-evoked calcium signal inhibitors, parental CHO, primary screen, counter-screen for OX1R antagonist project, cell-based, fluorescence, Fluo-8 calcium dye | parental CHO-K1, ATP-induced calcium, Fluo-8 fluorescence | inhibition, % at 5.6 µM | 0.63% of 330,000 active;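 active means inhibition above that plate's mean sample inhibition plus 3 SD, cut at about 26% in these data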
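Test system: untransfected parental CHO cell line; also added: ATP stimulus; dosing: 5.6 µM, single dose; signal: calcium-sensitive Fluo-8 fluorescence; measure: percent inhibition of ATP-evoked calcium rise, normalized to controls; benchmarks: low control ATP plus DMSO, high control DMSO only; replication: one well per compound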
TRPML3 ag: human TRPML3 channel agonists, primary screen, cell-based, HEK293 TRPML3-YFP, Fluo-8 calcium fluorescence, 3 µM; 0.29% of 220,000 active; Mucolipin-3 (Homo sapiens), Q8TDD5; activation, % at 3 µM; AID 1448, 2008; 100% = the carbachol control signal;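 active means activation above its plate's cutoff, the mean activation of the plate's test wells plus 3 SD, cut at about 12% in these data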
Target sequence (Q8TDD5 whole entry, looked up): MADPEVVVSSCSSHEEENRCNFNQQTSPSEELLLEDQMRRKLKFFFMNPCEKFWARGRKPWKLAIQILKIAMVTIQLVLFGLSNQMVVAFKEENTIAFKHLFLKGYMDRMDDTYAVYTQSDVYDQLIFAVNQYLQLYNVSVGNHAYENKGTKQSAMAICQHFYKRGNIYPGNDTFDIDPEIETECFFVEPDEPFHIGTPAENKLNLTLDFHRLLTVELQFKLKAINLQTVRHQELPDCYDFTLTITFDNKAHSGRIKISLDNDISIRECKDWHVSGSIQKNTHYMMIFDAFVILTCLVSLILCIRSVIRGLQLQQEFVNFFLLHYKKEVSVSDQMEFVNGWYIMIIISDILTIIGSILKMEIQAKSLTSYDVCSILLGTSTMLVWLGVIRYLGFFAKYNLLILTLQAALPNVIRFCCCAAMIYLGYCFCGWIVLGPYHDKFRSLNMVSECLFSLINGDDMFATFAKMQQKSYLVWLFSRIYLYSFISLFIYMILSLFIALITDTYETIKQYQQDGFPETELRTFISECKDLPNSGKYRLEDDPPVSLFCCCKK
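Material: HEK293 cells stably carrying human TRPML3-YFP; compound dosing: single dose, 3 µM final nominal compound, 0.3% DMSO final; incubation: 1-h 37 °C dye load, 5-s basal, 120-s post-compound reads; technique: Fluo-8 intracellular calcium fluorescence, excitation 470-495 nm, emission 515-575 nm; read-out basis: percent activation from peak-to-basal fluorescence ratio, scaled between DMSO and carbachol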
OX1R antag-1: antagonists of human orexin 1 receptor (OX1R) | Orexin/Hypocretin receptor type 1 (Homo sapiens), O43613 | OX1R-expressing cells, FRET antagonist read-out | inhibition, % at 6.6 µM | 1.8% of 330,000 active; in the data active means inhibition mostly above about 38%, no sharp cut-off; inactive means mostly below about 40%
OX1R antag-2: OX1R (HCRTR1) antagonists, primary screen, fluorescence, CHO/OX1R cells, Fluo-8 calcium, orexin A; Fluo-8 calcium fluorescence; Orexin/Hypocretin receptor type 1 (Homo sapiens), O43613; inhibition, % at 5 µM; AID 434989, 2010; 0.43% of 330,000 active;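 active means inhibition above its plate's threshold, mean inhibition of all tested compounds on the plate plus 3 SD, cut at about 37% in these data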
TRPN1 ag: zebrafish TRPN1 channel agonists, primary screen, cell-based, HEK293, calcium fluorescence; AID 1424, 2008; 0.18% of 220,000 active; HEK293 zebrafish TRPN1-YFP, Fluo-8 calcium fluorescence; 100% = response to 87 µM carbachol; activation, % at 3 µM; transient receptor potential cation channel N1 (TRPN1/NompC), Danio rerio;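 active means activation above its plate's cutoff, the mean activation of test wells on that plate plus 3 SD, cut at about 19% in these data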
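Material – zebrafish TRPN1-YFP in HEK293 cells · Doses – 3 µM single point · Schedule – dye 1 h 37 °C plus 30 min RT · Signal – Fluo-8 calcium fluorescence, excitation 470-495 nm, emission 515-575 nm · Read-out – % activation versus carbachol response · Control set – carbachol high, DMSO low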
OX1R HTRF conf: OX1R (HCRTR1) antagonists, confirmation, cell-based, HTRF; OX1R-expressing cells, HTRF antagonist assay; shares compounds with OX1R antag-1; 49% of 1,800 active; inhibition, % at 6.6 µM; in the data active means inhibition above about 55%;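 further: CHO cells expressing OX1R stimulated with orexin A at about EC80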
CHO-K1 HTRF: signal inhibition in parental CHO-K1 cells, counter-screen for OX1R antagonist project, cell-based, HTRF; inhibition, % at 6.6 µM; shares compounds with OX1R antag-1; AID 493232, 2011; 48% of 1,800 active; HTRF counterscreen; in the data active means inhibition above about 17%
A number is an active result. Only some compounds are listed: those with a hit (about 2.5% of all), similar ones and a draw of the others.

For Cc1onc(C(=O)Nc2c(C)n(C)n(-c3ccccc3)c2=O)c1[N+](=O)[O-] the results were CHO parental Ca inactive, TRPML3 ag inactive, OX1R antag-1 inactive, OX1R antag-2 inactive and TRPN1 ag inactive.
For Cc1ccc(-c2csc(NC(=O)Cn3cnc4c3c(=O)n(C)c(=O)n4C)n2)cc1C the results were CHO parental Ca inactive, TRPML3 ag inactive, OX1R antag-1 inactive, OX1R antag-2 inactive and TRPN1 ag inactive.
Screening CC(=O)Nc1ccc(S(=O)(=O)/N=C2\C(=O)c3ccccc3C([O-])=C2n2cc[n+](-c3ccccn3)c2)cc1 returned CHO parental Ca inactive, TRPML3 ag inactive, OX1R antag-1 144, OX1R antag-2 inactive, TRPN1 ag inactive, OX1R HTRF conf inactive and CHO-K1 HTRF 38.
`CCc1ccc(C(=O)OCC(=O)N(CCOC)c2c(N)n(Cc3ccccc3)c(=O)[nH]c2=O)cc1` gave CHO parental Ca inactive, OX1R antag-1 inactive and OX1R antag-2 inactive.
Screening CCn1c(/C=C2/C(=O)N(C)c3ccccc32)nc2ccccc2c1=O returned CHO parental Ca inactive, TRPML3 ag inactive, OX1R antag-1 86, OX1R antag-2 inactive, TRPN1 ag inactive, OX1R HTRF conf inactive and CHO-K1 HTRF inactive.
Screening C/C(=N/NC(=O)CNC(=O)c1cccnc1)c1ccc([N+](=O)[O-])cc1 returned CHO parental Ca inactive, TRPML3 ag inactive, OX1R antag-1 90, OX1R antag-2 inactive, TRPN1 ag inactive, OX1R HTRF conf inactive and CHO-K1 HTRF 44.
For CC(C)Oc1ccc(C(=O)Nc2cccc3cccnc23)cc1 the results were CHO parental Ca inactive, TRPML3 ag inactive, OX1R antag-1 79, OX1R antag-2 inactive, TRPN1 ag inactive, OX1R HTRF conf inactive and CHO-K1 HTRF inactive.
Screening Cc1cccc(NS(=O)(=O)c2cccc(C(=O)NCC(C)(C)N3CCOCC3)c2)c1 returned CHO parental Ca inactive, OX1R antag-1 inactive and OX1R antag-2 inactive.
`Cc1ccc2nsnc2c1NC(=O)c1ccc([N+](=O)[O-])cc1` gave CHO parental Ca inactive, TRPML3 ag inactive, OX1R antag-1 inactive, OX1R antag-2 inactive and TRPN1 ag inactive.
`NS(=O)(=O)c1ccc(CCNC(=O)CN2CCN(S(=O)(=O)c3ccccc3F)CC2)cc1` gave CHO parental Ca inactive, OX1R antag-1 inactive and OX1R antag-2 inactive.
`Cc1cc(OCC(=O)NCCc2c[nH]c3ccccc23)c2c(C)c(C)c(=O)oc2c1` gave CHO parental Ca inactive, OX1R antag-1 86, OX1R antag-2 inactive, OX1R HTRF conf inactive and CHO-K1 HTRF inactive.
Screening COc1cc(C(=O)O/N=C2/C=C(C)C(=O)C=C2C)cc(OC)c1OC returned CHO parental Ca inactive, TRPML3 ag inactive, OX1R antag-1 inactive, OX1R antag-2 inactive and TRPN1 ag inactive.
`COc1cc(OC)c2cc(C(=O)N/N=C/c3cccc(OC)c3O)[nH]c2c1` gave CHO parental Ca inactive, TRPML3 ag inactive, OX1R antag-1 77, OX1R antag-2 inactive, TRPN1 ag inactive, OX1R HTRF conf 72 and CHO-K1 HTRF inactive.
`COc1ccc(Cl)cc1NC(=O)CCNS(=O)(=O)c1cccc2nonc12` gave CHO parental Ca inactive, OX1R antag-1 inactive and OX1R antag-2 inactive.
Screening CN1CCN(c2ccc(Cl)cc2NC(=O)/C=C/c2ccc(F)cc2)CC1 returned CHO parental Ca inactive, TRPML3 ag inactive, OX1R antag-1 inactive, OX1R antag-2 inactive and TRPN1 ag inactive.
Screening Cc1cc(C(=O)Nc2cccc3cccnc23)ccc1[N+](=O)[O-] returned CHO parental Ca inactive, TRPML3 ag inactive, OX1R antag-1 80, OX1R antag-2 inactive, TRPN1 ag inactive, OX1R HTRF conf 56 and CHO-K1 HTRF inactive.
O=C(NCCc1ccccc1)C(=O)NCC1OCCN1S(=O)(=O)c1ccc(Br)cc1 (stereo not given) was read as CHO parental Ca inactive, OX1R antag-1 inactive and OX1R antag-2 inactive.
O=C(CCl)Nc1cccc(S(=O)(=O)N2CCCCCC2)c1 was read as CHO parental Ca inactive, TRPML3 ag inactive, OX1R antag-1 inactive, OX1R antag-2 inactive and TRPN1 ag inactive.
`O=C(N/N=C/c1ccc(Br)o1)c1cc([N+](=O)[O-])cc([N+](=O)[O-])c1` gave CHO parental Ca inactive, TRPML3 ag inactive, OX1R antag-1 81, OX1R antag-2 inactive, TRPN1 ag inactive, OX1R HTRF conf inactive and CHO-K1 HTRF 56.
N=c1c(C(=O)NCc2ccc(F)cc2)cc2c(=O)n3ccccc3nc2n1CCCN1CCOCC1 was read as CHO parental Ca inactive, TRPML3 ag inactive, OX1R antag-1 82, OX1R antag-2 inactive, TRPN1 ag inactive, OX1R HTRF conf 65 and CHO-K1 HTRF 35.
`COc1ccccc1CN1CC(C(=O)N2CCOCC2)CCC1=O` (stereo not given) gave CHO parental Ca inactive, OX1R antag-1 inactive and OX1R antag-2 inactive.
Cc1cc(C)cc(C(=O)NC(CC(N)=O)c2ccc(N3CCCCCC3)c([N+](=O)[O-])c2)c1 (stereo not given) was read as CHO parental Ca inactive, OX1R antag-1 inactive and OX1R antag-2 inactive.
For O=c1c2ccccc2nc2n1CC/C2=C\N1CCN(c2ccc([N+](=O)[O-])cc2)CC1 the results were CHO parental Ca inactive, OX1R antag-1 94, OX1R antag-2 inactive, OX1R HTRF conf inactive and CHO-K1 HTRF 23.
`O=C(COc1ccc2ccccc2c1)Nc1cccc2cccnc12` gave CHO parental Ca inactive, TRPML3 ag inactive, OX1R antag-1 81, OX1R antag-2 inactive, TRPN1 ag inactive, OX1R HTRF conf inactive and CHO-K1 HTRF inactive.
O=C(Nc1cccc(-c2nc3ncccc3o2)c1)c1cc2ccccc2o1 was read as CHO parental Ca inactive, TRPML3 ag inactive, OX1R antag-1 105, OX1R antag-2 inactive, TRPN1 ag inactive, OX1R HTRF conf 92 and CHO-K1 HTRF 19.
Screening CCOc1ccc(NC2OCC(O)C(O)C2O)c([N+](=O)[O-])c1 (stereo not given) returned CHO parental Ca inactive, TRPML3 ag inactive, OX1R antag-1 82, OX1R antag-2 inactive, TRPN1 ag inactive, OX1R HTRF conf inactive and CHO-K1 HTRF 31.
For CC(C)CN(CC(C)C)C(=O)CN1C(=O)NC2(CCc3ccccc3C2)C1=O (stereo not given) the results were CHO parental Ca inactive, OX1R antag-1 inactive and OX1R antag-2 inactive.
